From ChEMBL document CHEMBL1133173, “Isoxazolines as potent antagonists of the integrin alpha(v)beta(3)” (J Med Chem, 2000) come the findings set out here.

By IC50 is commonly meant the concentration needed to halve the response being measured. A higher IC50 goes with a need for much substance.

The target of the test is Integrin alpha-V/beta-3 (Homo sapiens, UniProt P05106+P06756). The experiment in a line: Inhibition of vitronectin receptor (alpha V beta 3), expressed on human 293 cells, binding to immobilized fibrinogen. Type of test: cell-based, HEK293. The procedure, abridged: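 Human 293 cells stably transfected with human β3 plus a lacZ reporter (293β3z clone). Cells at 10⁶ viable cells/mL in MCDB131/20 mM HEPES pH 7.0 with 0.2% DMSO are preincubated with compound for 15 min at 37 °C. They are then added at 10⁵ cells/well to glycine-purified human fibrinogen-coated, BSA-blocked wells for 1 h at 37 °C, 5% CO₂. Adherent cells are lysed and β-galactosidase is read by chemiluminescence against a purified enzyme standard curve. Nonspecific binding is defined with 1 μM of a reference antagonist.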
Integrin alpha-V/beta-3, sequence (P05106 27-788 limits assumed): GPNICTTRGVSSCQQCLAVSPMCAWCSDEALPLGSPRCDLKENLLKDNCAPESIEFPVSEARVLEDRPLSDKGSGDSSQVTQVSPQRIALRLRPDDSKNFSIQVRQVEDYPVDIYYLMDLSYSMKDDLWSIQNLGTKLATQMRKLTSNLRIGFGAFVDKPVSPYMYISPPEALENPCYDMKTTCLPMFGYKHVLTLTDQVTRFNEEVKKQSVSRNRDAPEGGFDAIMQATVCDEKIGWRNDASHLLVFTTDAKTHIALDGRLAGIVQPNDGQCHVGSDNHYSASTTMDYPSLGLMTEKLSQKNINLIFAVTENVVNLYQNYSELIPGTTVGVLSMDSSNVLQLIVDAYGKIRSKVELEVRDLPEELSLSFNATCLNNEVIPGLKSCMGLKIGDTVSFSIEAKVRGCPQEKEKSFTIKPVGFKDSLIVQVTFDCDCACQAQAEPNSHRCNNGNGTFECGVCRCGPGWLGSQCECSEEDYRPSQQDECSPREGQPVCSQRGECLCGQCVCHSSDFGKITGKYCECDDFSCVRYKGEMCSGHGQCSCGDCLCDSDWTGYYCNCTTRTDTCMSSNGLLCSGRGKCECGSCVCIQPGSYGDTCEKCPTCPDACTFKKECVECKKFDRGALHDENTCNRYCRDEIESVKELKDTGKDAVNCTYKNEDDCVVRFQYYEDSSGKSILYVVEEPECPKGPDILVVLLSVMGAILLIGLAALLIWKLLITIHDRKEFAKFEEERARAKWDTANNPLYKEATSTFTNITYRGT
Integrin alpha-V/beta-3, sequence (P06756 31-889 limits assumed): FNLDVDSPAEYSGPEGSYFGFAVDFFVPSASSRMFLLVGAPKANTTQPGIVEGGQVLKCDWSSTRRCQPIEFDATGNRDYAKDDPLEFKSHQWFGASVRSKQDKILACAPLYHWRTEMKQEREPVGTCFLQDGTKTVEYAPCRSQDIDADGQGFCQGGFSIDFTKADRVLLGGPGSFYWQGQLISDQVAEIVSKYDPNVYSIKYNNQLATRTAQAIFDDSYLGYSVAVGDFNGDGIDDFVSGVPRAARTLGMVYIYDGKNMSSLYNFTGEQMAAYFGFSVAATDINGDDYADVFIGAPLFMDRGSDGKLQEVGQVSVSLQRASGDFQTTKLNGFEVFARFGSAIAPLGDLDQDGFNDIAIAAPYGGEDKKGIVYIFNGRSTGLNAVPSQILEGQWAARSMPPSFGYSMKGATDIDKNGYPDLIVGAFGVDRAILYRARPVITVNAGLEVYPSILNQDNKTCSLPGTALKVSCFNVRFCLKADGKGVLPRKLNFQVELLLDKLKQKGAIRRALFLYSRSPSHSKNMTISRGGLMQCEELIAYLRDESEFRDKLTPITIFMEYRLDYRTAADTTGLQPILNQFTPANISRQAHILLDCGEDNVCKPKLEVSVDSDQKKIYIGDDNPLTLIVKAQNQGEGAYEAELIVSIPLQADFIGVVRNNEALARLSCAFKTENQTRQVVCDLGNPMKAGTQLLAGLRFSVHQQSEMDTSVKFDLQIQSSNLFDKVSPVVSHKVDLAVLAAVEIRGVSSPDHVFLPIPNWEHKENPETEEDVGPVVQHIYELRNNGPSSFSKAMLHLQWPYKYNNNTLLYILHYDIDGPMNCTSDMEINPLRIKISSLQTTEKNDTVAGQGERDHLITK
Integrin alpha-V/beta-3, sequence (P06756 891-1048 limits assumed): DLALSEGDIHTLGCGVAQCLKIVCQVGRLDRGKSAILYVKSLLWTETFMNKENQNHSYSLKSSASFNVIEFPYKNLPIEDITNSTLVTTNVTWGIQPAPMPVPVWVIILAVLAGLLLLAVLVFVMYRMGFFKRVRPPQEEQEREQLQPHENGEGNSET
`Cc1cc(C)c(S(=O)(=O)N[C@@H](CNC(=O)C2=NOC(CCCCNc3cc4ccccc4cn3)C2)C(=O)O)c(C)c1` (stereo not given in full): the IC50 is > 1 µM. The same measure for `CN([C@@H](CNC(=O)C1=NOC(CCCCNc2ccccn2)C1)C(=O)O)S(=O)(=O)c1ccc(-c2ccccc2)cc1` (stereo not given in full): 0.13 µM. Turning to `O=C(NC[C@H](NS(=O)(=O)c1c(Cl)cccc1Cl)C(=O)O)C1=NOC(CCCCNc2ncc[nH]2)C1` (stereo not given in full), the IC50 was found to be 0.018 µM.

As to `O=C(NC[C@H](NS(=O)(=O)c1ccc(-c2ccccc2)cc1)C(=O)O)C1=NOC(CCCCNc2ncc[nH]2)C1` (stereo not given in full), the IC50 came out at 0.24 µM. The value for `O=C(NC[C@H](NS(=O)(=O)c1c(Cl)cc(-c2ccccc2)cc1Cl)C(=O)O)C1=NOC(CCCCNc2ncc[nH]2)C1` (stereo not given in full) was 0.0046 µM; that for `Cc1cc(C)c(S(=O)(=O)N[C@@H](CNC(=O)C2=NOC(CCCCNC(N)=O)C2)C(=O)O)c(C)c1` (stereo not given in full) was > 1 µM; that for `Cc1cc(C)c(S(=O)(=O)N[C@@H](CNC(=O)C2=NOC(CCCC(=O)Nc3ncc[nH]3)C2)C(=O)O)c(C)c1` (stereo not given in full) was 0.031 µM. The same measure for `O=C(NC[C@H](NS(=O)(=O)c1cccc2ccccc12)C(=O)O)C1=NOC(CCCCNc2ncc[nH]2)C1` (stereo not given in full): 0.051 µM; for `N=C(N)c1ccc(C2=NO[C@@H](CC(=O)NCCC(=O)O)C2)cc1`: > 100 µM. The value for `CC(C)c1ccc(S(=O)(=O)N[C@@H](CNC(=O)C2=NOC(CCCCNc3ccccn3)C2)C(=O)O)cc1` (stereo not given in full) was 0.17 µM; that for `Cc1cc(C)c(S(=O)(=O)N[C@@H](CNC(=O)C2=NOC(CCNC(=O)Nc3ncc[nH]3)C2)C(=O)O)c(C)c1` (stereo not given in full) was 0.034 µM.

Take `Cc1cc(C)c(S(=O)(=O)N[C@@H](CNC(=O)C2=NOC(CCCc3cccc(N)n3)C2)C(=O)O)c(C)c1` (stereo not given in full): the concentration for half-maximal inhibition (IC50) worked out at 0.026 µM. Molecule `Cc1cc(C)c(S(=O)(=O)N[C@@H](CNC(=O)C2=NOC(CCCCNC3=NCCN3)C2)C(=O)O)c(C)c1` (stereo not given in full) came in with a 50% inhibitory concentration (IC50) of 0.062 µM. The value for `Cc1cc(C)c(S(=O)(=O)N[C@@H](CNC(=O)C2=NOC(CCCCNc3ccccn3)C2)C(=O)O)c(C)c1` (stereo not given in full) was 0.054 µM; that for `Cc1noc(C)c1S(=O)(=O)N[C@@H](CNC(=O)C1=NOC(CCCCNc2ncc[nH]2)C1)C(=O)O` (stereo not given in full) was 0.073 µM. The same measure for `Cc1cc(C)c(S(=O)(=O)N[C@@H](CNC(=O)C2=NOC(CCCCNS(N)(=O)=O)C2)C(=O)O)c(C)c1` (stereo not given in full): > 1 µM; for `Cc1cc(-c2ccccc2)cc(C)c1S(=O)(=O)N[C@@H](CNC(=O)C1=NOC(CCCCNc2ncc[nH]2)C1)C(=O)O` (stereo not given in full): 0.0088 µM; for `Cc1cccc(Cl)c1S(=O)(=O)N[C@@H](CNC(=O)C1=NOC(CCCCNc2ncc[nH]2)C1)C(=O)O` (stereo not given in full): 0.0071 µM. As to `N[C@@H](CNC(=O)C1=NOC(CCCCNc2ncc[nH]2)C1)C(=O)O` (stereo not given in full), the IC50 is > 1 µM.

`Cc1cc(C)c(S(=O)(=O)N[C@@H](CNC(=O)C2=NOC(CCCCN=C(N)N)C2)C(=O)O)c(C)c1` (stereo not given in full) yielded an IC50 of 0.169 µM. In turn, `O=C(NC[C@H](NS(=O)(=O)c1ccccc1)C(=O)O)C1=NOC(CCCCNc2ncc[nH]2)C1` (stereo in doubt; 3q) registered an IC50 of 0.066 µM. The same measure for `Cc1cc(C)c(S(=O)(=O)N[C@@H](CNC(=O)C2=NOC(CCCCNc3ncc[nH]3)C2)C(=O)O)c(C)c1` (stereo not given in full): 0.015 µM.

`Cc1cc(C)c(S(=O)(=O)N[C@@H](CNC(=O)C2=NOC(CCNc3ncc[nH]3)C2)C(=O)O)c(C)c1` (stereo not given in full) gave an IC50 of 0.106 µM. Turning to `Cc1cc(-c2ccccc2)cc(C)c1S(=O)(=O)N[C@@H](CNC(=O)C1=NOC(CCCCNc2ccccn2)C1)C(=O)O` (stereo not given in full), the IC50 was determined as 0.044 µM.

On to `Cc1cc(C)c(S(=O)(=O)N[C@@H](CNC(=O)C2=NOC(CCCCNc3nccc4ccccc34)C2)C(=O)O)c(C)c1` (stereo not given in full), for which the IC50 was > 1 µM. `O=C(NC[C@H](NS(=O)(=O)c1ccccc1)C(=O)O)C1=NOC(CCCCNc2ncc[nH]2)C1` (stereo in doubt; 3cc): the IC50 came to 0.0106 µM.

With `O=C(NC[C@H](NS(=O)(=O)c1cccc2ccccc12)C(=O)O)C1=NOC(CCCCNc2ccccn2)C1` (stereo not given in full), the IC50 is 0.16 µM.

In the case of `O=C(NC[C@H](NS(=O)(=O)c1ccccc1)C(=O)O)C1=NOC(CCCCNc2ccccn2)C1` (stereo not given in full), the IC50 came out at 0.081 µM.

For `Cc1cc(C)c(S(=O)(=O)N[C@H](CNC(=O)C2=NOC(CCCCNc3ncc[nH]3)C2)C(=O)O)c(C)c1` (stereo not given in full), the IC50 is 2.8 µM. The value for `Cc1cc(C)c(S(=O)(=O)N[C@@H](CNC(=O)C2=NOC(CCCc3c[nH]c(N)n3)C2)C(=O)O)c(C)c1` (stereo not given in full) was 0.046 µM.
